Source: ChEMBL document CHEMBL3616466, “Pyrazolo[3,4-h]quinolines promising photosensitizing agents in the treatment of cancer” (Eur J Med Chem, 2015)
Activity calls are given as the source filed them. The rule behind the calls is not given here.

What was measured:
Jurkat [1] = experiment: Photocytotoxicity against human Jurkat cells assessed as growth inhibition at 2.5 J/cm'2 irradiation for 30 mins followed by drug treated for 72 hrs by MTT assay; type: functional; conditions: light or radiation study
Outline: (§1)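 Cells seeded at 5 × 10³ per well and pre-incubated 24 h. Drug dilutions in HBSS (pH 7.2, from DMSO stock) added for 30 min at 37 °C, then UV-A irradiation at the stated dose. Drug solution then replaced with culture medium and plates incubated 72 h. Viability by MTT; GI50 from concentration series.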

Jurkat [2] = experiment: Photocytotoxicity against human Jurkat cells assessed as growth inhibition at 1.25 J/cm'2 irradiation for 30 mins followed by drug treated for 72 hrs by MTT assay; type: functional; conditions: light or radiation study; outline: as §1
HL-60 [3] = experiment: Photocytotoxicity against human HL60 cells assessed as growth inhibition at 2.5 J/cm'2 irradiation for 30 mins followed by drug treated for 72 hrs by MTT assay; type: functional; conditions: HL-60, light or radiation study; outline: as §1
HL-60 [4] = experiment: Photocytotoxicity against human HL60 cells assessed as growth inhibition at 1.25 J/cm'2 irradiation for 30 mins followed by drug treated for 72 hrs by MTT assay; type: functional; conditions: HL-60, light or radiation study; outline: as §1
MCF7 [5] = experiment: Photocytotoxicity against human MCF7 cells assessed as growth inhibition at 3.75 J/cm'2 irradiation for 30 mins followed by drug treated for 72 hrs by MTT assay; type: functional; conditions: MCF7, light or radiation study; outline: as §1
MCF7 [6] = experiment: Photocytotoxicity against human MCF7 cells assessed as growth inhibition at 2.5 J/cm'2 irradiation for 30 mins followed by drug treated for 72 hrs by MTT assay; type: functional; conditions: MCF7, light or radiation study; outline: as §1
A549 [7] = experiment: Photocytotoxicity against human A549 cells assessed as growth inhibition at 3.75 J/cm'2 irradiation for 30 mins followed by drug treated for 72 hrs by MTT assay; type: functional; conditions: A549, light or radiation study; outline: as §1
A549 [8] = experiment: Photocytotoxicity against human A549 cells assessed as growth inhibition at 2.5 J/cm'2 irradiation for 30 mins followed by drug treated for 72 hrs by MTT assay; type: functional; conditions: A549, light or radiation study; outline: as §1
LoVo [9] = experiment: Photocytotoxicity against human LoVo cells assessed as growth inhibition at 3.75 J/cm'2 irradiation for 30 mins followed by drug treated for 72 hrs by MTT assay; type: functional; conditions: light or radiation study; outline: as §1
LoVo [10] = experiment: Photocytotoxicity against human LoVo cells assessed as growth inhibition at 2.5 J/cm'2 irradiation for 30 mins followed by drug treated for 72 hrs by MTT assay; type: functional; conditions: light or radiation study; outline: as §1
A549 [11] = experiment: Photocytotoxicity against human A549 cells assessed as inhibition of colony formation at 2.5 J/cm'2 irradiation after 1 to 2 weeks using crystal violet staining by optical microscopy; type: functional, cell-based
Outline: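 A-549 cells (10 × 10³) plated in dishes. After 24 h, irradiated at 2.5 J/cm² with compound at varying concentrations. Medium replaced, then cultured 1–2 weeks with medium changes every 2–3 days. Stained with crystal violet; colonies of ≥50 cells counted visually. Expressed as % of untreated cells; mean ± SEM of three experiments.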

Jurkat [12] = experiment: Induction of apoptosis in human Jurkat cells assessed as reduction in alive cells using Annexin-V and propidium iodide staining at 1 to 2 uM measured 24 hrs post 2.5 J/cm'2 irradiation by flow cytometry analysis; type: functional, cell-based
Outline: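 Jurkat cells irradiated (2.5 J/cm²) with compound at 1 or 2 µM. After 24 h, co-stained with Annexin V-FITC and PI and analysed by flow cytometry (excitation 488 nm; emission 525 and 585 nm). Mean of three independent experiments.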

Jurkat [13] = experiment: Induction of apoptosis in human Jurkat cells assessed as increase in cleaved caspase 3 level at 1 uM measured 24 hrs post 2.5 J/cm'2 irradiation by Western blot analysis; type: functional, cell-based
Outline: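 Jurkat cells irradiated (2.5 J/cm²) with compound at 1 µM. At 24 h, cells washed in cold PBS and lysed on ice for 20 min. 20 µg protein run on 8–16% gradient gels and transferred to nitrocellulose. Probed with rabbit anti-caspase-3 and β-actin (1:1000, 2 h), then peroxidase anti-rabbit IgG; ECL detection.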

Jurkat [14] = experiment: Induction of apoptosis in human Jurkat cells assessed as reduction in mitochondrial potential at 1 to 2 uM using JC-1 staining measured 24 hrs post 2.5 J/cm'2 irradiation by FACS assay; type: functional, cell-based
Outline: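 At 24 h after 2.5 J/cm² irradiation with compound at 1 or 2 µM, Jurkat cells were pelleted and resuspended in HBSS with 1 µM JC-1. After 10 min at 37 °C, fluorescence read at 530 and 590 nm by flow cytometry. Mean ± SEM, n=3.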

Jurkat [15] = experiment: Induction of apoptosis in human Jurkat cells assessed as ROS production at 1 to 2 uM using HE and DCFDA staining measured 24 hrs post 2.5 J/cm'2 irradiation by FACS assay; type: functional, cell-based
Jurkat [16] = experiment: Induction of apoptosis in human Jurkat cells assessed as lysosome death at 1 to 2 uM using acridine orange staining measured 24 hrs post 2.5 J/cm'2 irradiation by flow cytometry; type: functional, cell-based
Escherichia coli = experiment: Induction of DNA damage in Escherichia coli pBR322 DNA measured at 7.5 J/cm'2 UV-A irradiation by neutral agarose electrophoresis
Outline: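 pBR322 plasmid (100 ng) in 10 mM phosphate buffer pH 7.2 irradiated at 7.5 J/cm² UV-A with compound at a compound/DNA ratio of 3/1. Aliquots incubated at 37 °C with Fpg or Endo III. Run on 1% agarose in TAE at 70 V for 4 h; supercoiled, open circular and linear bands quantified.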

Jurkat [17] = experiment: Induction of lipid peroxidation in human Jurkat cells at 2 uM measured 24 hrs post 2.5 J/cm'2 irradiation by TBA assay; type: functional, cell-based
Outline: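 TBA test for TBARS performed on supernatant medium and on cell lysates 24 h post-irradiation. Mean ± SEM of three experiments.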

Jurkat [18] = experiment: Photocytotoxicity against human Jurkat cells assessed as cell survival at 0.5 uM measured 72 hrs post 2.5 J/cm'2 irradiation by MTT assay in presence of lipophilic scavengers; type: functional, cell-based
Outline: (§2)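 Jurkat cells irradiated at 2.5 J/cm² with compound in HBSS together with a scavenger: vitamin E 60 µM, NaN₃ 10 mM, DABCO 1 mM, GSH 1 mM, DMTU 1 mM or mannitol 10 mM. Medium replaced after irradiation; viability by MTT 72 h later.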

Jurkat [19] = experiment: Cytotoxicity against human Jurkat cells assessed as growth inhibition after 72 hrs by MTT assay; type: functional
HL-60 [20] = experiment: Cytotoxicity against human HL60 cells assessed as growth inhibition after 72 hrs by MTT assay; type: functional; conditions: HL-60, 72 h
A549 [21] = experiment: Cytotoxicity against human A549 cells assessed as growth inhibition after 72 hrs by MTT assay; type: functional; conditions: A549, 72 h
Outline: (§3)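 Cells (5 × 10³ per well) pre-incubated 24 h at 37 °C, 5% CO₂, then exposed in the dark to serial concentrations diluted from DMSO stock into complete medium for 72 h at 37 °C. Viability read by MTT; GI50 derived. LoVo in Ham's F-12, MCF-7 and A-549 in DMEM, all with 10% FBS and penicillin/streptomycin.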

MCF7 [22] = experiment: Cytotoxicity against human MCF7 cells assessed as growth inhibition after 72 hrs by MTT assay; type: functional; conditions: MCF7, 72 h; outline: as §3
LoVo [23] = experiment: Cytotoxicity against human LoVo cells assessed as growth inhibition after 72 hrs by MTT assay; type: functional; outline: as §3
Jurkat [24] = experiment: Photocytotoxicity against human Jurkat cells assessed as reduction of cell survival at 0.2 uM measured 72 hrs post 2.5 J/cm'2 irradiation by MTT assay in the presence of vitamin E, NaN3, DABCO, DMTU and MANN; type: functional, cell-based; outline: as §2
[25] = Induction of singlet oxygen generation measured after UV-A irradiation by RNO bleaching assay; type: physicochemical
Outline: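 Compound (2.2 × 10⁻⁵ M), RNO (4 × 10⁻⁵ M) and imidazole (4 × 10⁻⁵ M) in phosphate buffer pH 7.3 irradiated with increasing UV-A doses. Absorbance read at 440 nm; reported as % RNO bleaching.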

[26] = Induction of superoxide anion generation measured after UV-A irradiation by NBT reduction assay; type: physicochemical
Outline: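 Compound (10⁻⁵ M) with nitroblue tetrazolium (1.6 × 10⁻⁴ M) in carbonate buffer pH 10 irradiated with increasing UV-A doses. Absorbance at 560 nm followed as the superoxide read-out.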

MCF7 [27] = experiment: Ratio of angelicin GI50 to compound GI50 for human MCF7 cells assessed as growth inhibition at 3.75 J/cm'2 irradiation for 30 mins followed by drug treated for 72 hrs by MTT assay; type: functional
Outline: (§4)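 Cells were pre-incubated 30 min at 37 °C with drug in HBSS, irradiated, then drug replaced with medium. Ratio is angelicin GI50 divided by compound GI50.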

LoVo [28] = experiment: Ratio of angelicin GI50 to compound GI50 for human LoVo cells assessed as growth inhibition at 3.75 J/cm'2 irradiation for 30 mins followed by drug treated for 72 hrs by MTT assay; type: functional; outline: as §4
Jurkat [29] = experiment: Photocytotoxicity against human Jurkat cells assessed as reduction of cell survival at 0.5 uM measured 72 hrs post 2.5 J/cm'2 irradiation by MTT assay in the presence of vitamin E, NaN3, DABCO, DMTU and MANN; type: functional, cell-based; outline: as §2

SMILES | GI50 (Jurkat [1]) [µM] | GI50 (Jurkat [2]) [µM] | GI50 (HL-60 [3]) [µM] | GI50 (HL-60 [4]) [µM] | GI50 (MCF7 [5]) [µM] | GI50 (MCF7 [6]) [µM] | GI50 (A549 [7]) [µM] | GI50 (A549 [8]) [µM] | GI50 (LoVo [9]) [µM] | GI50 (LoVo [10]) [µM] | Activity (A549 [11]) | Activity (Jurkat [12]) | Activity (Jurkat [13]) | Activity (Jurkat [14]) | Activity (Jurkat [15]) | Activity (Jurkat [16]) | Activity (Escherichia coli) | Activity (Jurkat [17]) | GI50 (Jurkat [19]) [µM] | GI50 (HL-60 [20]) [µM] | further results
COc1nc2c(cc1S(=O)(=O)c1ccccc1)CCc1c-2cnn1-c1ccc(Cl)cc1 | 0.43 | 0.72 | 0.48 | 4.03 | 1.69 | 7.09 | 1.49 | 5.28 | 0.73 | 5.53 | Dose-dependent effect | Active | inactive | Active | inactive | inactive | inactive | Active | 11.3 | > 20 | Activity (Jurkat [18]): inactive; GI50 (A549 [21]): > 20 µM; GI50 (MCF7 [22]): > 20 µM; GI50 (LoVo [23]): > 20 µM
Cn1c(=O)c(S(=O)(=O)c2ccccc2)cc2ccc3c(cnn3-c3ccc(Cl)cc3)c21 | 0.1 | 0.2 | 0.31 | 0.39 | 0.17 | 0.33 | 0.08 | 0.26 | 0.04 | 0.16 | Dose-dependent effect | Active | Active | Active | Active | Active | inactive | Active |  |  | Activity (Jurkat [24]): inactive; Activity [25]: Active; Activity [26]: Active; Ratio IC50 (MCF7 [27]): 8; Ratio IC50 (LoVo [28]): 27
COc1nc2c(cc1S(=O)(=O)c1ccccc1)CCc1c-2cnn1-c1cccc(Cl)c1 | 1.34 | 1.95 | 0.53 | 3.42 | 2.52 | 5.15 | 6.61 | 13.3 | 2.99 | 9.84 |  |  |  |  |  |  |  |  | 13.2 | > 20 | GI50 (A549 [21]): > 20 µM; GI50 (MCF7 [22]): > 20 µM; GI50 (LoVo [23]): > 20 µM
COc1ccc(-n2ncc3c2CCc2cc(S(=O)(=O)c4ccccc4)c(OC)nc2-3)cc1 | 0.64 | 1.15 | 0.72 | 5.29 | 1.18 | 2.53 | 1.52 | 4.02 | 0.53 | 3.56 | Dose-dependent effect | Active | inactive | Active | inactive | inactive | inactive | Active | 12.5 | > 20 | Activity (Jurkat [29]): inactive; Activity (Jurkat [18]): inactive; GI50 (A549 [21]): > 20 µM; GI50 (MCF7 [22]): > 20 µM; GI50 (LoVo [23]): > 20 µM
